Data published in the M2OR odorant receptor database.
Changes are numbered by the printed parent chain.

Key:
Conditions in all cases: stereoisomer not certain
OR5K3 (Homo sapiens) = target: T1, OR5K3 (Homo sapiens) (UniProt A6NET4)
T1 sequence (whole entry): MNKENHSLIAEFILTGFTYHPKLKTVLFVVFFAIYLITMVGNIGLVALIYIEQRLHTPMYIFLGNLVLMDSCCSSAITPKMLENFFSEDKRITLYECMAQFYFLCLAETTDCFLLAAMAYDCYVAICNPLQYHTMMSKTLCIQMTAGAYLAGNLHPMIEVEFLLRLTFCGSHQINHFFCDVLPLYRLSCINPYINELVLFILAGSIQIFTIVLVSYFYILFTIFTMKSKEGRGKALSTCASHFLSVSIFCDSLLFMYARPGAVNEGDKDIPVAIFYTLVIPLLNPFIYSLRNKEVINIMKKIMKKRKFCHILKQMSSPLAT
In short: (§1)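 Each receptor–molecule pair is labelled responsive or non-responsive (inactive) according to whether the original authors judged the measured signal statistically different from baseline. The data were taken from the main text and supplementary material of published papers and checked for typos and inconsistencies. Assay methods differed by source, with transient luciferase assays in mammalian cell lines being common.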

OR5K4 (Homo sapiens) = target: T2, OR5K4 (Homo sapiens) (UniProt A6NMS3)
T2 sequence (whole entry): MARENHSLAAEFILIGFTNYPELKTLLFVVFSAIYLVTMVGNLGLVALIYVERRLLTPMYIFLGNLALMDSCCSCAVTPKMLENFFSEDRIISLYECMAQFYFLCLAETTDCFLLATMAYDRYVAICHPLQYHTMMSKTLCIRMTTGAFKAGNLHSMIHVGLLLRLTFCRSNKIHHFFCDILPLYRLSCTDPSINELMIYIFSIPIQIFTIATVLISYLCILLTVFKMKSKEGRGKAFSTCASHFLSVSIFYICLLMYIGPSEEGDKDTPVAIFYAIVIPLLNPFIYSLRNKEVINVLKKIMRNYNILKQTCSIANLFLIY
In short: as §1

OR5L1 (Homo sapiens) = target: T3, OR5L1 (Homo sapiens) (UniProt Q8NGL2)
T3 sequence (whole entry): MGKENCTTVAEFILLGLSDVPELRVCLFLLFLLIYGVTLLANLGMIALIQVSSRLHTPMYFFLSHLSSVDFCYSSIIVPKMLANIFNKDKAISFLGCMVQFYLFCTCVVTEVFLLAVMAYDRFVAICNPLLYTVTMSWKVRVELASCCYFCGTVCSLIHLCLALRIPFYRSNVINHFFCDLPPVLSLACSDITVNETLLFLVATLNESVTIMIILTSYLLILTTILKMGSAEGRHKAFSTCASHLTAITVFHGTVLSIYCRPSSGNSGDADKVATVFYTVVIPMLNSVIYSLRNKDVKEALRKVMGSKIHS
In short: as §1

OR5M1 (Homo sapiens) = target: T4, OR5M1 (Homo sapiens) (UniProt Q8NGP8)
T4 sequence (whole entry): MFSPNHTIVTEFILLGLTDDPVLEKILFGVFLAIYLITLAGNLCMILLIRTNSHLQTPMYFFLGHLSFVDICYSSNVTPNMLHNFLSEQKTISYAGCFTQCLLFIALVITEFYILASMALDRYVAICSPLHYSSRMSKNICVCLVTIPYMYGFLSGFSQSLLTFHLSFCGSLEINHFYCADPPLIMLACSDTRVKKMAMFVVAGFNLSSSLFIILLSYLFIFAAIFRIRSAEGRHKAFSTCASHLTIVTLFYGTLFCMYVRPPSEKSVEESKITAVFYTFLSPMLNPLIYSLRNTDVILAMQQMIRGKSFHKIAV
In short: as §1

OR5M10 (Homo sapiens) = target: T5, OR5M10 (Homo sapiens) (UniProt Q6IEU7)
T5 sequence (whole entry): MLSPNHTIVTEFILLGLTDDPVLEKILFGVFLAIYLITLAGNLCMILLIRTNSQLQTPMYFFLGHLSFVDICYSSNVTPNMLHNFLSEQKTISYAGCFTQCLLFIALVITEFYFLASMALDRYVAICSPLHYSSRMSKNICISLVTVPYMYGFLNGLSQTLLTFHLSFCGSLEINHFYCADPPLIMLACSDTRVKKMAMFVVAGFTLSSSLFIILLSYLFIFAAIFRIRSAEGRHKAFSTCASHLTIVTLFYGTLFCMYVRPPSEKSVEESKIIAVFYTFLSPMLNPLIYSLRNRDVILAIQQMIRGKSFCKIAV
In short: as §1

OR5M11 (Homo sapiens) = target: T6, OR5M11 (Homo sapiens) (UniProt Q96RB7)
T6 sequence (whole entry): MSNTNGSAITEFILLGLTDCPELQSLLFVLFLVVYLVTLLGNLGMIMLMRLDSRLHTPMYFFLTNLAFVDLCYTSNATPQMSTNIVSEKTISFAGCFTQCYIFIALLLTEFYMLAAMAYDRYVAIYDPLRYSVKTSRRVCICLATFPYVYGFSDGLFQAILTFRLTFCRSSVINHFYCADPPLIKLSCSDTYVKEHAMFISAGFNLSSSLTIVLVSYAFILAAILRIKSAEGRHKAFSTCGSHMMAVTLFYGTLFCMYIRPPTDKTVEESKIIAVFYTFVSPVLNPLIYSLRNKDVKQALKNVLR
In short: as §1

OR5M3 (Homo sapiens) = target: T7, OR5M3 (Homo sapiens) (UniProt Q8NGP4)
T7 sequence (whole entry): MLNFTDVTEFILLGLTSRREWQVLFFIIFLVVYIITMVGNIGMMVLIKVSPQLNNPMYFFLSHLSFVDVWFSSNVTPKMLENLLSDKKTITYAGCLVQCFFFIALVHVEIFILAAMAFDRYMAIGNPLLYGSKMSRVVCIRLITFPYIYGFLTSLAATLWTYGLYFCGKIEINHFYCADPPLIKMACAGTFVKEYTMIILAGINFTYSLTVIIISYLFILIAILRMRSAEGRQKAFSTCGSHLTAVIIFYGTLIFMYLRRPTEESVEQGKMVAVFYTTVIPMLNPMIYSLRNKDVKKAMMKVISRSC
In short: as §1

OR5M8 (Homo sapiens) = target: T8, OR5M8 (Homo sapiens) (UniProt Q8NGP6)
T8 sequence (whole entry): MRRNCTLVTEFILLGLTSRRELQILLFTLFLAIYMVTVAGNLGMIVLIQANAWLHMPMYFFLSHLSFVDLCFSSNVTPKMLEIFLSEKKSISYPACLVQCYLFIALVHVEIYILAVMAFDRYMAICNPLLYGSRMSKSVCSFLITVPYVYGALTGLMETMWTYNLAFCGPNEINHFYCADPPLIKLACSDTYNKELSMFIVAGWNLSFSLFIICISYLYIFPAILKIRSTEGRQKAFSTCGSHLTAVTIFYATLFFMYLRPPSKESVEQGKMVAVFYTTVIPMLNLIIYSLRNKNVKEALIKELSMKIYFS
In short: as §1

OR5M9 (Homo sapiens) = target: T9, OR5M9 (Homo sapiens) (UniProt Q8NGP3)
T9 sequence (whole entry): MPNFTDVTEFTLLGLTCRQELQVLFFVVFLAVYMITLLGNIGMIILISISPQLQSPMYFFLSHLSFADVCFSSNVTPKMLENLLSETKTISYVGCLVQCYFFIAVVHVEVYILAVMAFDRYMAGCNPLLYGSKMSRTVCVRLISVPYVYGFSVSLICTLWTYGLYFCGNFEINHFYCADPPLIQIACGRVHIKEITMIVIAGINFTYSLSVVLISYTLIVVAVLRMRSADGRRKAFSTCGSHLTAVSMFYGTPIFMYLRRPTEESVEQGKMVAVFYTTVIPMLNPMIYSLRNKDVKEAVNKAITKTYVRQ
In short: as §1

OR5P2 (Homo sapiens) = target: T10, OR5P2 (Homo sapiens) (UniProt Q8WZ92)
T10 sequence (whole entry): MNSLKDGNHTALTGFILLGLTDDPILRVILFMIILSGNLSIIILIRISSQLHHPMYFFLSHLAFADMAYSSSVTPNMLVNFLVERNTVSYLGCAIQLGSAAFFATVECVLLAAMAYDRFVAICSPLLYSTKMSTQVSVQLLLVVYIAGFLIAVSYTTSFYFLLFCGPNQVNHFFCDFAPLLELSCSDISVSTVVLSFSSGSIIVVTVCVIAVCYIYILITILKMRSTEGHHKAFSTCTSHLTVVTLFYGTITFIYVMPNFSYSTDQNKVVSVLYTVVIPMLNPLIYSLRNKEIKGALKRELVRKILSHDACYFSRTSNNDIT
In short: as §1

OR5P3 (Homo sapiens) = target: T11, OR5P3 (Homo sapiens) (UniProt Q8WZ94)
T11 sequence (whole entry): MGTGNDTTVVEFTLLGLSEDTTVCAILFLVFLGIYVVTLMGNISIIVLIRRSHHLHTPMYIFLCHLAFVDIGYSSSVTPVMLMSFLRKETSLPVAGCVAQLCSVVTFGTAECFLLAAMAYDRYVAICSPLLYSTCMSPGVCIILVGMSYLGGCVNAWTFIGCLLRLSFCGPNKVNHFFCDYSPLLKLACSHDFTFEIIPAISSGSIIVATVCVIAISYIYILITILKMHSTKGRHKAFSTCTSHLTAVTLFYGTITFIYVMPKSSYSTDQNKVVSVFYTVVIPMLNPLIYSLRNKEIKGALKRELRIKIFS
In short: as §1

OR5T1 (Homo sapiens) = target: T12, OR5T1 (Homo sapiens) (UniProt Q8NG75)
T12 sequence (whole entry): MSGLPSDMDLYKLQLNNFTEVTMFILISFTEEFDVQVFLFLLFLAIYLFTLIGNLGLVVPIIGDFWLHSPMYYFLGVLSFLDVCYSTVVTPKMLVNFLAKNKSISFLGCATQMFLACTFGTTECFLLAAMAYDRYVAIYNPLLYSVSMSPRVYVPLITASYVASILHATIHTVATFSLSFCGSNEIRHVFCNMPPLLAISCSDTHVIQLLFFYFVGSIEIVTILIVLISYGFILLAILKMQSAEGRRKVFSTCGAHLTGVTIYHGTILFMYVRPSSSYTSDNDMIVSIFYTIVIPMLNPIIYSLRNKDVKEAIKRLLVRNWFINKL
In short: as §1

OR5T2 (Homo sapiens) = target: T13, OR5T2 (Homo sapiens) (UniProt Q8NGG2)
T13 sequence (whole entry): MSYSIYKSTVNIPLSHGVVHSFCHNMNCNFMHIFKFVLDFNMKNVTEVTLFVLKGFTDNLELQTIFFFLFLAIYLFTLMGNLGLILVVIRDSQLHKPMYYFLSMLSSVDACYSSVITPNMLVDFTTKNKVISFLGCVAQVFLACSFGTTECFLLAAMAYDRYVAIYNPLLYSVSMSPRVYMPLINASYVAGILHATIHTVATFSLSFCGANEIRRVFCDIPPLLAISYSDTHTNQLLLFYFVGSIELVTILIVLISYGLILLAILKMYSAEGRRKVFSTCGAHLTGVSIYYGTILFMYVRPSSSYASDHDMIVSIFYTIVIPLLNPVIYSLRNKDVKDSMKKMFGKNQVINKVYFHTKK
In short: as §1

OR5L2 (Homo sapiens) = target: T14, OR5L2 (Homo sapiens) (UniProt Q8NGL0)
T14 sequence (whole entry): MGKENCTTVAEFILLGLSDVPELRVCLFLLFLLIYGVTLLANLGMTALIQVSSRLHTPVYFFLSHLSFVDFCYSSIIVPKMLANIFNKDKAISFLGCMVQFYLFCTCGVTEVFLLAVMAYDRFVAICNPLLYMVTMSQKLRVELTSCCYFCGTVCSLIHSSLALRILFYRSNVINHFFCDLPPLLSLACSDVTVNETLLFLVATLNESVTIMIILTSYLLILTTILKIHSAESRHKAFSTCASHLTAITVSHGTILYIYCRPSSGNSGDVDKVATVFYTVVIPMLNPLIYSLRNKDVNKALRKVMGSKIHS
In short: as §1

OR5M1 T295R M301I = tested on: T15, OR5M1 T295R M301I
T15 sequence (whole entry): T4 sequence (whole entry) with T295R, M301I
In short: as §1

OR5M3 N3Y A156T = tested on: T16, OR5M3 N3Y A156T
T16 sequence (whole entry): T7 sequence (whole entry) with N3Y, A156T
In short: as §1

OR5MA L2F C311H = tested on: T17, OR5MA L2F C311H
T17 sequence (whole entry): T5 sequence (whole entry) with L2F, C311H
In short: as §1

OR5MA L2F Q54H C311H = tested on: T18, OR5MA L2F Q54H C311H
T18 sequence (whole entry): T5 sequence (whole entry) with L2F, Q54H, C311H
In short: as §1

OR5P3 L301R = tested on: T19, OR5P3 L301R
T19 sequence (whole entry): T11 sequence (whole entry) with L301R
In short: as §1

OR5R1 C122R S128G F184L = tested on: T20, OR5R1 C122R S128G F184L
T20 sequence (whole entry): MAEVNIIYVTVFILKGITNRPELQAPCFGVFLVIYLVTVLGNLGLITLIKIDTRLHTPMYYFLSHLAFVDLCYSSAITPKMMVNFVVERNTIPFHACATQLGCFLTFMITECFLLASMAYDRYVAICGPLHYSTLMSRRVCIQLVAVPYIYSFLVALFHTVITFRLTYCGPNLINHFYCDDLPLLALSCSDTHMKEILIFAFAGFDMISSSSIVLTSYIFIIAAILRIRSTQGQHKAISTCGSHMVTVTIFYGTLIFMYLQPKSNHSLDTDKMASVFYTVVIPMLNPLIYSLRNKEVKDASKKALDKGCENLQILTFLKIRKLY
In short: as §1

Measured: odorant receptor agonist call;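 further: active if original authors judged signal statistically different from baseline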

CC1CCCCCCCCCCCCC(=O)C1 (configuration not stated)
not listed: OR5L2 (Homo sapiens) | OR5M1 T295R M301I | OR5M3 N3Y A156T | OR5MA L2F C311H | OR5MA L2F Q54H C311H | OR5P3 L301R | OR5R1 C122R S128G F184L
inactive: all other assays above

CC(=O)c1cnccn1
inactive: OR5K3 (Homo sapiens) | OR5K4 (Homo sapiens) | OR5M3 (Homo sapiens)

Cc1cnc(C)cn1
inactive: OR5K3 (Homo sapiens) | OR5K4 (Homo sapiens)

CCCCCC(S)C(C)CO (configuration not stated)
not listed: OR5M1 T295R M301I | OR5M3 N3Y A156T | OR5MA L2F C311H | OR5MA L2F Q54H C311H | OR5P3 L301R | OR5R1 C122R S128G F184L
inactive: all other assays above

CCc1nccnc1C
inactive: OR5K3 (Homo sapiens) | OR5K4 (Homo sapiens)

O=C(O)CCc1ccccc1
inactive: OR5M3 (Homo sapiens)

CC=Cc1ccc(OC)cc1
inactive: OR5M3 (Homo sapiens)

CSSc1ccoc1C
inactive: OR5M3 (Homo sapiens)

C=Cc1cnccn1
inactive: OR5K3 (Homo sapiens) | OR5K4 (Homo sapiens)

Cc1cncc(C)n1
inactive: OR5K3 (Homo sapiens) | OR5K4 (Homo sapiens)

Cc1cnccn1
inactive: OR5K3 (Homo sapiens) | OR5K4 (Homo sapiens)

CCCC(S)CCOC(C)=O (configuration not stated)
inactive: all assays above

CCCCCC(=O)C(C)C(C)=O (configuration not stated)
not listed: OR5M1 T295R M301I | OR5M3 N3Y A156T | OR5MA L2F C311H | OR5MA L2F Q54H C311H | OR5P3 L301R | OR5R1 C122R S128G F184L
inactive: all other assays above
